Tests used:
[1] = pKA value was determined; Experiment 2; format: physicochemical
[2] = target: GABA transporter (Rattus norvegicus, UniProt P31647+P23978+P31646+P48056); assay: Inhibition of high affinity neuronal GABA uptake by synaptosomes of rat brain membrane; format: functional, subcellular
[3] = pKA value was determined; Experiment 1; format: physicochemical
[4] = target: GABA-A receptor; anion channel; assay: Inhibition of [3H]GABA binding to Gamma-aminobutyric acid receptor of rat brain synaptosomal membranes; format: cell membranes, Membrane
Procedure, shortened: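 Rat brain synaptic membranes (0.8–1.2 mg protein) were incubated in triplicate for 5 min at 4 °C in 0.05 M Tris-citrate pH 7.1 with 5 nM [3H]GABA, plus 1 mM GABA or 100 µM test agent. Protein was measured by Lowry.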

O=C(O)[C@H]1CNCC[C@H]1O
pKa [1]: 10 | IC50 [2]: 11 µM | pKa [3]: 3.4 | IC50 [4]: > 100 µM

O=C(O)C1CCNCC1 [ISONIPECOTIC ACID]
pKa [1]: 10.5 | IC50 [2]: > 300 µM | pKa [3]: 3.8 | IC50 [4]: 0.33 µM

CC(=O)N[C@@H]1CCNC[C@@H]1C(=O)O
pKa [1]: 9.7 | IC50 [2]: > 300 µM | pKa [3]: 3.2 | IC50 [4]: > 100 µM

O=C(O)[C@H]1CNCC[C@@H]1O
pKa [1]: 9.4 | IC50 [2]: 203 µM | pKa [3]: 3.1 | IC50 [4]: > 100 µM

CC(=O)N[C@@H]1CNC[C@H](C(=O)O)C1
pKa [1]: 8.6 | IC50 [2]: 240 µM | pKa [3]: 3 | IC50 [4]: > 100 µM

NCCCC(=O)O [GAMMA-AMINOBUTYRIC ACID]
pKa [1]: 10.7 | pKa [3]: 4

O=C(O)[C@@H]1CCNC[C@@H]1O
pKa [1]: 10 | IC50 [2]: > 300 µM | pKa [3]: 3.7 | IC50 [4]: 12 µM

O=C(O)[C@H]1CNC[C@@H](O)C1
pKa [1]: 8.9 | IC50 [2]: 173 µM | pKa [3]: 3.5 | IC50 [4]: > 100 µM

O=C(O)C1CCCNC1 (configuration not stated) [NIPECOTIC ACID]
pKa [1]: 10.3 | pKa [3]: 3.9 | IC50 [4]: > 100 µM

O=C(O)[C@@H]1CCNC[C@H]1O
pKa [1]: 9.3 | IC50 [2]: > 300 µM | pKa [3]: 3.6 | IC50 [4]: 43 µM

Reference: ChEMBL document CHEMBL1121947 (J Med Chem, 1982)
